Experimental data published in ChEMBL document CHEMBL4346672, “Antimicrobial and KPC/AmpC inhibitory activity of functionalized benzosiloxaboroles” (Eur J Med Chem, 2019).
≈ marks a conversion by molar mass, not a printed value. One block for each compound: values may come before it. Calls of active or inactive are those of the source. The calls are words filed in the database; no cut-off is given here.

How the values were obtained:
Candida tropicalis = test: Antifungal activity against Candida tropicalis IBA 171 assessed as diameter of zone inhibition incubated for 24 hrs by CLSI disc diffusion method; type: functional
Procedure, shortened: (§1)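 Yeast disc diffusion on Mueller-Hinton agar supplemented with 2% glucose and 0.5 mg/L methylene blue. Compounds in DMSO. Yeasts subcultured on Sabouraud dextrose agar before testing. Zones read after 35 °C, 24 h.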

[1] = Dissociation constant, pKa1 of compound in 0.1 M NaOH by potentiometric analysis; type: physicochemical
[2] = system: Bordetella bronchiseptica; test: Antibacterial activity against Bordetella bronchiseptica ATCC 4617 assessed as diameter of zone inhibition measured after 18 hrs by CLSI disc diffusion method; type: functional
Procedure, shortened: (§2)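 Disc diffusion on Mueller-Hinton II agar. Compounds dissolved in DMSO. Strains stored at -80 °C and subcultured twice on tryptic soy agar before testing. Inhibition zones read after 35 °C, 18 h.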

Pichia kudriavzevii = test: Antifungal activity against Candida krusei ATCC 6258 assessed as diameter of zone inhibition incubated for 24 hrs by CLSI disc diffusion method; type: functional; procedure, shortened: as §1
Candida parapsilosis = test: Antifungal activity against Candida parapsilosis ATCC 22019 assessed as diameter of zone inhibition incubated for 24 hrs by CLSI disc diffusion method; type: functional; procedure, shortened: as §1
[3] = Dissociation constant, pKa2 of compound in 0.1 M NaOH by potentiometric analysis; type: physicochemical
Bacillus subtilis [4] = test: Antibacterial activity against Bacillus subtilis ATCC 6633 assessed as diameter of zone inhibition measured after 18 hrs by CLSI disc diffusion method; type: functional; procedure, shortened: as §2
Proteus mirabilis [5] = test: Antibacterial activity against Proteus mirabilis ATCC 12453 assessed as diameter of zone inhibition measured after 18 hrs by CLSI disc diffusion method; type: functional; procedure, shortened: as §2
Serratia marcescens [6] = conditions: ATCC 13880
Burkholderia cepacia [7] = test: Antibacterial activity against Burkholderia cepacia ATCC 25416 assessed as diameter of zone inhibition measured after 18 hrs by CLSI disc diffusion method; type: functional; procedure, shortened: as §2
Staphylococcus aureus [8] = test: Antibacterial activity against Staphylococcus aureus ATCC 6538P assessed as diameter of zone inhibition measured after 18 hrs by CLSI disc diffusion method; type: functional; procedure, shortened: as §2
Escherichia coli [9] = test: Antibacterial activity against Escherichia coli ATCC 25922 assessed as diameter of zone inhibition measured after 18 hrs by CLSI disc diffusion method; type: functional; procedure, shortened: as §2
[10] = system: Stenotrophomonas maltophilia; test: Antibacterial activity against Stenotrophomonas maltophilia ATCC 13637 assessed as diameter of zone inhibition measured after 18 hrs by CLSI disc diffusion method; type: functional; procedure, shortened: as §2
[11] = system: Staphylococcus epidermidis; test: Antibacterial activity against Staphylococcus epidermidis ATCC 12228 assessed as diameter of zone inhibition measured after 18 hrs by CLSI disc diffusion method; type: functional; procedure, shortened: as §2
Enterobacter cloacae [12] = test: Antibacterial activity against Enterobacter cloacae DSM 6234 assessed as diameter of zone inhibition measured after 18 hrs by CLSI disc diffusion method; type: functional; procedure, shortened: as §2
Klebsiella pneumoniae [13] = conditions: ATCC 13883
Saccharomyces cerevisiae = test: Antifungal activity against Saccharomyces cerevisiae ATCC 9763 diameter of zone inhibition incubated for 24 hrs by CLSI disc diffusion method; type: functional
Procedure, shortened: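 Disc-diffusion run on Mueller-Hinton II agar with 2% glucose and 0.5 mg/L methylene blue, using compounds in DMSO. Yeast was precultured on Sabouraud dextrose agar (24–48 h, 30 °C). Zones read after 24 h at 35 °C.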

Pseudomonas aeruginosa [14] = test: Antibacterial activity against Pseudomonas aeruginosa ATCC 27853 assessed as diameter of zone inhibition measured after 18 hrs by CLSI disc diffusion method; type: functional, organism-based; procedure, shortened: as §2
Enterococcus faecalis [15] = test: Antibacterial activity against Enterococcus faecalis ATCC 29212 assessed as diameter of zone inhibition measured after 18 hrs by CLSI disc diffusion method; type: functional; procedure, shortened: as §2
Enterococcus faecium [16] = test: Antibacterial activity against Enterococcus faecium ATCC 6057 assessed as diameter of zone inhibition measured after 18 hrs by CLSI disc diffusion method; type: functional; procedure, shortened: as §2
[17] = system: Meyerozyma guilliermondii; test: Antifungal activity against Candida guilliermondii IBA 155 assessed as diameter of zone inhibition incubated for 24 hrs by CLSI disc diffusion method; type: functional; procedure, shortened: as §1
Acinetobacter baumannii [18] = test: Antibacterial activity against Acinetobacter baumannii ATCC 19606 assessed as diameter of zone inhibition measured after 18 hrs by CLSI disc diffusion method; type: functional; procedure, shortened: as §2
Candida albicans = test: Antifungal activity against Candida albicans ATCC 90028 assessed as diameter of zone inhibition incubated for 24 hrs by CLSI disc diffusion method; type: functional; procedure, shortened: as §1
Staphylococcus aureus [19] = test: Antibacterial activity against Staphylococcus aureus ATCC 6538P measured after 18 hrs by CLSI broth dilution method; type: functional
Procedure, shortened: (§3)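 Broth MIC in Mueller-Hinton II broth following CLSI, compounds dissolved in DMSO. Strains subcultured twice on tryptic soy agar before testing. Growth read after 35 °C, 18 h.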

Staphylococcus aureus [20] = test: microbe, parasite or virus in culture; conditions: ATCC 6538P, 18 h, read-out: DIZ
Enterococcus faecalis [21] = test: Antibacterial activity against Enterococcus faecalis ATCC 29212 measured after 18 hrs by CLSI broth dilution method; type: functional; conditions: ATCC 29212, 18 h; procedure, shortened: as §3
Enterobacter cloacae [22] = test: microbe, parasite or virus in culture; conditions: DSM 6234, 18 h
Escherichia coli [23] = test: Antibacterial activity against Escherichia coli ATCC 25922 measured after 18 hrs by CLSI broth dilution method; type: functional; conditions: ATCC 25922, 18 h; procedure, shortened: as §3
[24] = system: Stenotrophomonas maltophilia; test: Antibacterial activity against Stenotrophomonas maltophilia ATCC 13637 measured after 18 hrs by CLSI broth dilution method; type: functional; conditions: ATCC 13637, 18 h; procedure, shortened: as §3
Serratia marcescens [25] = test: Antibacterial activity against Serratia marcescens ATCC 13880 measured after 18 hrs by CLSI broth dilution method; type: functional; conditions: ATCC 13880, 18 h; procedure, shortened: as §3
Enterococcus faecalis [26] = test: Bactericidal activity against Enterococcus faecalis ATCC 29212 measured after 18 hrs by CLSI broth dilution method; type: functional; conditions: ATCC 29212, 18 h
Procedure, shortened: (§4)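 Strains stored at -80 °C and subcultured twice on tryptic soy agar before testing. Compounds dissolved in DMSO. […] MBC then determined per CLSI recommendations.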

Staphylococcus aureus [27] = test: Bactericidal activity against Staphylococcus aureus ATCC 6538P measured after 18 hrs by CLSI broth dilution method; type: functional; procedure, shortened: as §4
[28] = system: Bordetella bronchiseptica; test: Bactericidal activity against Bordetella bronchiseptica ATCC 4617 measured after 18 hrs by CLSI broth dilution method; type: functional; conditions: ATCC 4617, 18 h; procedure, shortened: as §4
Klebsiella pneumoniae [29] = test: microbe, parasite or virus in culture; conditions: ATCC 13883, 18 h
Pseudomonas aeruginosa [30] = test: Antibacterial activity against Pseudomonas aeruginosa ATCC 27853 measured after 18 hrs by CLSI broth dilution method; type: functional; conditions: ATCC 27853, 18 h; procedure, shortened: as §3
Acinetobacter baumannii [31] = test: Antibacterial activity against Acinetobacter baumannii ATCC 19606 measured after 18 hrs by CLSI broth dilution method; type: functional; conditions: ATCC 19606, 18 h; procedure, shortened: as §3
Klebsiella pneumoniae [32] = test: Antibacterial activity against Klebsiella pneumoniae ATCC 13883 measured after 18 hrs by CLSI broth dilution method; type: functional; conditions: ATCC 13883, 18 h; procedure, shortened: as §3
Enterococcus faecium [33] = test: Bactericidal activity against Enterococcus faecium ATCC 6057 measured after 18 hrs by CLSI broth dilution method; type: functional; conditions: ATCC 6057, 18 h; procedure, shortened: as §4
[34] = system: Staphylococcus epidermidis; test: Bactericidal activity against Staphylococcus epidermidis ATCC 12228 measured after 18 hrs by CLSI broth dilution method; type: functional; conditions: ATCC 12228, 18 h; procedure, shortened: as §4
Enterobacter cloacae [35] = test: Antibacterial activity against Enterobacter cloacae DSM 6234 measured after 18 hrs by CLSI broth dilution method; type: functional; conditions: DSM 6234, 18 h; procedure, shortened: as §3
Burkholderia cepacia [36] = test: Antibacterial activity against Burkholderia cepacia ATCC 25416 measured after 18 hrs by CLSI broth dilution method; type: functional; conditions: ATCC 25416, 18 h; procedure, shortened: as §3
Enterococcus faecium [37] = test: Antibacterial activity against Enterococcus faecium ATCC 6057 measured after 18 hrs by CLSI broth dilution method; type: functional; conditions: ATCC 6057, 18 h; procedure, shortened: as §3
[38] = system: Bordetella bronchiseptica; test: Antibacterial activity against Bordetella bronchiseptica ATCC 4617 measured after 18 hrs by CLSI broth dilution method; type: functional; conditions: ATCC 4617, 18 h; procedure, shortened: as §3
Bacillus subtilis [39] = test: microbe, parasite or virus in culture; conditions: ATCC 6633, 18 h, read-out: DIZ
Burkholderia cepacia [40] = test: Bactericidal activity against Burkholderia cepacia ATCC 25416 measured after 18 hrs by CLSI broth dilution method; type: functional; conditions: ATCC 25416, 18 h; procedure, shortened: as §4
[41] = system: Staphylococcus epidermidis; test: microbe, parasite or virus in culture; conditions: ATCC 12228, 18 h, read-out: DIZ
Acinetobacter baumannii [42] = test: microbe, parasite or virus in culture; conditions: ATCC 19606, 18 h
Proteus mirabilis [43] = test: Antibacterial activity against Proteus mirabilis ATCC 12453 measured after 18 hrs by CLSI broth dilution method; type: functional; conditions: ATCC 12453, 18 h; procedure, shortened: as §3
Escherichia coli [44] = test: microbe, parasite or virus in culture; conditions: ATCC 25922, 18 h
[45] = system: Staphylococcus epidermidis; test: Antibacterial activity against Staphylococcus epidermidis ATCC 12228 measured after 18 hrs by CLSI broth dilution method; type: functional; conditions: ATCC 12228, 18 h; procedure, shortened: as §3

pKa [1]: 5.9 | pKa [3]: 8.6
SMILES: C[Si]1(C)OB(O)c2cc3c(c(F)c21)[Si](C)(C)OB3O
diameter of the inhibition zone (DIZ) (Candida tropicalis): inactive | diameter of the inhibition zone (DIZ) [2]: inactive | diameter of the inhibition zone (DIZ) (Pichia kudriavzevii): inactive | diameter of the inhibition zone (DIZ) (Candida parapsilosis): inactive | diameter of the inhibition zone (DIZ) (Bacillus subtilis [4]): 27 mm | diameter of the inhibition zone (DIZ) (Proteus mirabilis [5]): inactive | DIZ (Serratia marcescens [6]): inactive | diameter of the inhibition zone (DIZ) (Burkholderia cepacia [7]): inactive | diameter of the inhibition zone (DIZ) (Staphylococcus aureus [8]): 22 mm | diameter of the inhibition zone (DIZ) (Escherichia coli [9]): inactive | diameter of the inhibition zone (DIZ) [10]: inactive | diameter of the inhibition zone (DIZ) [11]: 34 mm | diameter of the inhibition zone (DIZ) (Enterobacter cloacae [12]): inactive | DIZ (Klebsiella pneumoniae [13]): inactive | diameter of the inhibition zone (DIZ) (Saccharomyces cerevisiae): inactive | diameter of the inhibition zone (DIZ) (Pseudomonas aeruginosa [14]): inactive | diameter of the inhibition zone (DIZ) (Enterococcus faecalis [15]): 15 mm | diameter of the inhibition zone (DIZ) (Enterococcus faecium [16]): 16 mm | diameter of the inhibition zone (DIZ) [17]: inactive | diameter of the inhibition zone (DIZ) (Acinetobacter baumannii [18]): inactive | diameter of the inhibition zone (DIZ) (Candida albicans): 11 mm

MIC (Staphylococcus aureus [19]): 8 µg/mL (≈ 33.6 µM) | MIC (Enterococcus faecalis [21]): 8 µg/mL (≈ 33.6 µM) | MIC (Escherichia coli [23]): 8 µg/mL (≈ 33.6 µM) | MIC [24]: 128 µg/mL (≈ 537 µM) | MIC (Serratia marcescens [25]): 128 µg/mL (≈ 537 µM) | MIC (Pseudomonas aeruginosa [30]): > 128 µg/mL | MIC (Acinetobacter baumannii [31]): 64 µg/mL (≈ 269 µM) | MIC (Klebsiella pneumoniae [32]): 32 µg/mL (≈ 134 µM) | MIC (Enterobacter cloacae [35]): 32 µg/mL (≈ 134 µM) | MIC (Burkholderia cepacia [36]): 32 µg/mL (≈ 134 µM) | MIC (Enterococcus faecium [37]): 8 µg/mL (≈ 33.6 µM) | MIC [38]: 64 µg/mL (≈ 269 µM) | MIC (Proteus mirabilis [43]): 128 µg/mL (≈ 537 µM) | MIC [45]: 4 µg/mL (≈ 16.8 µM)
SMILES: O=C1CN(/N=C/c2ccc([N+](=O)[O-])o2)C(=O)N1 [NITROFURANTOIN]
zone of inhibition at 300 µg/disc (Staphylococcus aureus [20]): 24 mm | MBC (Enterobacter cloacae [22]): 32 µg/mL (≈ 134 µM) | diameter of the inhibition zone (DIZ) [2]: inactive | MBC (Enterococcus faecalis [26]): 128 µg/mL (≈ 537 µM) | MBC (Staphylococcus aureus [27]): 16 µg/mL (≈ 67.2 µM) | MBC [28]: 128 µg/mL (≈ 537 µM) | MBC (Klebsiella pneumoniae [29]): 32 µg/mL (≈ 134 µM) | diameter of the inhibition zone (DIZ) (Proteus mirabilis [5]): 9 mm | diameter of the inhibition zone (DIZ) (Burkholderia cepacia [7]): 12 mm | diameter of the inhibition zone (DIZ) (Escherichia coli [9]): 24 mm | MBC (Enterococcus faecium [33]): > 128 µg/mL | MBC [34]: 8 µg/mL (≈ 33.6 µM) | diameter of the inhibition zone (DIZ) [10]: inactive | diameter of the inhibition zone (DIZ) (Enterobacter cloacae [12]): 17 mm | diameter of the inhibition zone (DIZ) (Pseudomonas aeruginosa [14]): inactive | zone of inhibition at 300 µg/disc (Bacillus subtilis [39]): 30 mm | MBC (Burkholderia cepacia [40]): 32 µg/mL (≈ 134 µM) | zone of inhibition at 300 µg/disc [41]: 31 mm | MBC (Acinetobacter baumannii [42]): 128 µg/mL (≈ 537 µM) | MBC (Escherichia coli [44]): 8 µg/mL (≈ 33.6 µM) | diameter of the inhibition zone (DIZ) (Acinetobacter baumannii [18]): 9 mm
